ChEMBL document CHEMBL5661964, “Selective in vivo and in vitro effects of a small molecule inhibitor of cyclin-dependent kinase 4” (J Natl Cancer Inst, 2001)

Experiments:
CDK6/cyclin D1 = CDK6/cyclin D1 (Homo sapiens, UniProt Q00534); test: Inhibition of GST-tagged human CDK6/Cyclin D1 expressed in baculovirus infected Sf9 cells using retinoblastoma protein in presence of ATP
Outline: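 Cdk holoenzymes (Cdk with GST-cyclin or activator), expressed in Sf9 insect cells and purified on glutathione-Sepharose, were combined 1:1. Radiometric reactions used [33P]ATP with GST-pRb(152), the C-terminal 152-residue pRb fragment, as substrate. Label was quantified by phosphorimager. Ten inhibitor concentrations from 0 to 100 μM were run in duplicate across three independent experiments. IC50 came from plotting percent incorporation relative to the no-inhibitor reaction against concentration.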

HCT-116 [1] = test: Induction of cell cycle arrest in human HCT-116 cells assessed as number of cells at G0/G1 phase at 5 uM after 24 hrs in presence of 10% serum by flow cytometry analysis (reference value: 49.5%); format: functional
Outline: (§1)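 HCT116 cells in McCoy's 5A were serum-starved 72 h in 0.1% serum, then released for 24 h into 10% serum with or without compound. They were fixed in 70% ethanol, RNase-treated (3 mg/mL, 30 min, 37 °C) and stained with 50 μg/mL propidium iodide. Flow cytometry on FL-2 area with doublet gating gave the percentages in sub-G1, G0/G1, S and G2/M.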

HCT-116 [2] = test: Induction of cell cycle arrest in human HCT-116 cells assessed as number of cells at S phase at 5 uM after 24 hrs in presence of 10% serum by flow cytometry analysis (reference value: 36.3%); format: functional; outline: as §1
HCT-116 [3] = test: Induction of cell cycle arrest in human HCT-116 cells assessed as number of cells at G0/G1 phase at 10 uM after 24 hrs in presence of 10% serum by flow cytometry analysis (reference value: 49.5%); format: functional; outline: as §1
HCT-116 [4] = test: Induction of cell cycle arrest in human HCT-116 cells assessed as number of cells at G2/M phase at 10 uM after 24 hrs in presence of 10% serum by flow cytometry analysis (reference value: 13.1%); format: functional; outline: as §1
MRC5 = test: Induction of cell cycle arrest in human MRC5 cells assessed as number of cells at G0/G1 phase at 5 uM after 24 hrs in presence of 10% serum by flow cytometry analysis (reference value: 64.1%); format: functional
U2OS [5] = test: Induction of cell cycle arrest in human U2OS cells assessed as percentage of cells at G0/G1 phase, cells were released from mimosine block prior to compound addition at 10 uM after 16 hrs by flow cytometry analysis (reference value: 17.2%); format: functional
U2OS [6] = test: Induction of cell cycle arrest in human U2OS cells assessed as percentage of cells at S phase, cells were released from mimosine block prior to compound addition at 5 uM after 16 hrs by flow cytometry analysis (reference value: 33%); format: functional
U2OS [7] = test: Induction of cell cycle arrest in human U2OS cells assessed as percentage of cells at G2/M phase, cells were released from mimosine block prior to compound addition at 5 uM after 38 hrs by flow cytometry analysis (reference value: 32.3%); format: functional
U2OS [8] = test: Induction of cell cycle arrest in human U2OS cells assessed as percentage of cells at SubG1 phase, cells were released from mimosine block prior to compound addition at 5 uM after 16 hrs by flow cytometry analysis (reference value: 2.2%); format: functional
NIH3T3 = test: Induction of cell cycle arrest in mouse NIH3T3 cells expressing pRb-negative assessed as percentage of cells at G0/G1 phase at 10 uM after 24 hrs by flow cytometry analysis (reference value: 43.5%); format: functional
U2OS [9] = test: Induction of cell cycle arrest in human U2OS cells expressing pRb assessed as percentage of cells at G0/G1 phase at 10 uM after 24 hrs by flow cytometry analysis (reference value: 49.8%); format: functional

Sequence of CDK6/cyclin D1 (P24385 whole entry, the tested form may be a part): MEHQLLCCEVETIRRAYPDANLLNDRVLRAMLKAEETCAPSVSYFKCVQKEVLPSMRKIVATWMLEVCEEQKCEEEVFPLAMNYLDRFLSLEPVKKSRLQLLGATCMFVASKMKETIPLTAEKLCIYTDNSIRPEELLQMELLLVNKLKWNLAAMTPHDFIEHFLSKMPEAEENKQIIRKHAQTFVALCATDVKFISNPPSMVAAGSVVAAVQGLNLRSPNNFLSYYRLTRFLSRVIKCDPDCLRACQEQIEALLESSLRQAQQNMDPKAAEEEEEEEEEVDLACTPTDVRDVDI
Sequence of CDK6/cyclin D1 (Q00534 whole entry, the tested form may be a part): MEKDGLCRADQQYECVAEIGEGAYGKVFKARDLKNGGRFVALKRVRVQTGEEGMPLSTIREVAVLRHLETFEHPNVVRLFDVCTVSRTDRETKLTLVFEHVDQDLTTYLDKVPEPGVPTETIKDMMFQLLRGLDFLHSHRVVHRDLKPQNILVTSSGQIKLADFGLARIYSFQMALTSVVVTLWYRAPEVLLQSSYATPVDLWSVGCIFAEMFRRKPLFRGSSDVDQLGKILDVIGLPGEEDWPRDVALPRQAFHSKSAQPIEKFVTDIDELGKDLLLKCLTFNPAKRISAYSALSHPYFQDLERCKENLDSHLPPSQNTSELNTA

Question: For `CCNc1cc(N[C@H]2CC[C@H](O)CC2)nc(Nc2ccc3c(ccn3Cc3ccccc3)c2)n1`, which IC50 (CDK6/cyclin D1) is on record?
Answer: 5.6 µM

Question: And the Activity (HCT-116 [1])?
Answer: 62.5%

Question: What about the Activity (HCT-116 [2]) of the same molecule?
Answer: 20.7%

Question: And the Activity (HCT-116 [3])?
Answer: 60.3%

Question: What about the Activity (HCT-116 [4]) of the same molecule?
Answer: 13%

Question: And the Activity (MRC5)?
Answer: 81%

Question: And the Activity (U2OS [5])?
Answer: 16.7%

Question: And the Activity (U2OS [6])?
Answer: 33%

Question: And the Activity (U2OS [7])?
Answer: 31.4%

Question: What about the Activity (U2OS [8]) of the same molecule?
Answer: 12.8%

Question: And the Activity (NIH3T3)?
Answer: 48.7%

Question: What about the Activity (U2OS [9]) of the same molecule?
Answer: 82.9%
